APJ antagonist = antagonists of human apelin receptor APJ, primary screen, CHO-K1 cells, beta-arrestin complementation, luminescence; P35414; inhibition, % at 20 µM; 0.32% of 330,000 active; AID 2521, 2010;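 active = inhibition above about 40% at 20 µM, limit read from the data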;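 note: cells challenged with 10 nM apelin-13 agonist together with compound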
CCR6 antag = CCR6 receptor antagonists, primary screen, cell-based, CHO-K1, luminescence, beta-arrestin, uHTS; CHO-K1 CCR6 PathHunter beta-arrestin, CCL20-stimulated; inhibition, % at 20 µM; C-C chemokine receptor type 6 (Homo sapiens), P51684; 0.49% of 340,000 active;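 active = compounds whose inhibition of the agonist-driven luminescence signal at 20 µM reaches about 50%, limit read from the data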;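 note: cells stimulated with CCL20 at 14 nM final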
EBI2 block = EBI2 receptor antagonists, beta-arrestin recruitment, primary screen, cell-based, luminescence, 7a,25-OHC stimulation, uHTS; G-protein coupled receptor 183 (Homo sapiens), P32249; 0.81% of 360,000 active; inhibition, % at 5 µM; 7a,25-OHC stimulated; in the data active = inhibition above about 38%;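 note: enzyme fragment complementation signal reports receptor beta-arrestin coupling in cells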
HTR2A ag = mouse Htr2a agonists via beta-arrestin recruitment, primary screen, cell-based, luminescence. 5-hydroxytryptamine receptor 2A (Mus musculus), P35363. CHO-K1 mHTR2A beta-arrestin complementation; percent of 30 µM serotonin response. activation, % at 7.6 µM. 0.66% of 360,000 active;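 active = activation above a run cutoff, the mean activation of all tested compounds plus 3 SD, cut at about 14% in these data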
Target sequence (P35363 whole entry, looked up): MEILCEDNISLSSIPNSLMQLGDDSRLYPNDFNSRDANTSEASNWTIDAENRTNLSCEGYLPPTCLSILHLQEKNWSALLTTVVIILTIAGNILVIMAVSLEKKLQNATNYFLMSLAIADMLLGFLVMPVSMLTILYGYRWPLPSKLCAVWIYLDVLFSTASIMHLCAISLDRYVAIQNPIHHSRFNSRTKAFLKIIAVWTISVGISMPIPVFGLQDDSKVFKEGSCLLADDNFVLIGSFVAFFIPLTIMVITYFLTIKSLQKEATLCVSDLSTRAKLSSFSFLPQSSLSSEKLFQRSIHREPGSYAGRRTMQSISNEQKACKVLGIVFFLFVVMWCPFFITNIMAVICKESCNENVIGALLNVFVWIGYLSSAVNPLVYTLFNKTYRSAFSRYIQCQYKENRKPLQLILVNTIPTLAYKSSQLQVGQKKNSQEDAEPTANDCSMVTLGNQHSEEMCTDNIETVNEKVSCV
CXCR6 block = CXCR6 receptor inhibitors, primary screen, cell-based, beta-arrestin, luminescence, CHO-K1 PathHunter, 1536-well | inhibition, % at 20 µM | 0.36% of 360,000 active | AID 602244, 2012; in the data active = inhibition above about 34%, passing the limit was not always enough;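 note: antagonist mode with CXCL16 agonist at 10 nM final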
APJ ag = agonists of human apelin receptor APJ, primary screen, CHO-K1 cells, PathHunter beta-arrestin, luminescence; P35414; 0% DMSO wells, 100% apelin; activation, % at 20 µM; 0.11% of 330,000 active; AID 2520, 2010;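 active = activation more than six SD over the plate average, tested at 20 µM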
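system = engineered CHO-K1 APJ arrestin reporter cells | input = 1000 cells per well | timing = overnight seeding, 90 min compound at 25 °C, 1 h detection | measured by = enzyme-fragment complementation luminescence | read-out = beta-arrestin recruitment to APJ as agonist activity, luminescent signal | control set = negative DMSO alone, positive Apelin-13 at 10 nM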
APJ antag confirm = APJ antagonists blocking beta-arrestin recruitment, confirmation, cell-based, luminescence, single concentration, uHTS hits. shares compounds with APJ antagonist. antagonist mode. inhibition, % at 20 µM. 66% of 950 active. AID 2766, 2010; in the data active = inhibition above about 50%
CXCR6 confirm = CXCR6 receptor antagonists, confirmation, cell-based, single concentration, beta-arrestin, luminescence. shares compounds with CXCR6 block. CHO-K1 CXCR6 PathHunter beta-arrestin. inhibition, % at 20 µM. 65% of 700 active. AID 602409, 2012;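 active = mean inhibition over four retests above 40%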;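 note: receptor stimulated with 10 nM CXCL16 agonist; beta-galactosidase fragment complementation upon beta-arrestin recruitment to receptor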
Hits are given with their value; . = inactive; / = no result given. Hits are enriched below; roughly 2.2% of the tested compounds scored in any of these assays.

SMILES	APJ antagonist	CCR6 antag	EBI2 block	HTR2A ag	CXCR6 block	APJ ag	APJ antag confirm	others
CN(Cc1c(O)ccc2c1oc(=O)c1ccccc12)C1CCCCC1	46.5	.	.	.	.	.	.
CCCCCCCCN1C(=O)[C@H](CC(=O)N2CCN(C(=O)OCC)CC2)C[C@@]2(C(=O)OC)CCCCC=C12	/	/	.	.	.	/	/
CC(C)C[C@@H](CN1CCCC1CN1C(=S)NC[C@@H]1Cc1ccccc1)N1C[C@H](Cc2ccc(O)cc2)N(CC2CCCCC2)C1=S (some centres undefined)	/	/	.	.	.	/	/
CCCCCn1nnnc1C1(C)CCC(=O)N1Cc1ccco1 (centres undefined)	/	/	.	.	/	/	/
O=C(CCC(=O)OCC(=O)c1cccc([N+](=O)[O-])c1)NC1CCCCC1	43	58	.	.	.	.	99
O=c1[nH]c2cc3ccccc3cc2nc1-c1nnnn1C1CCCC1	/	/	.	.	.	/	/
COc1cc(NC(C)CCCN)c2nc(C)ccc2c1Oc1ccc(F)cc1 (centres undefined)	/	/	.	.	.	/	/
Fc1ccc(NC(=S)NNc2ncc(C(F)(F)F)cc2Cl)c(F)c1	72.1	91.9	.	.	80.8	.	98.5	CXCR6 confirm=75.8
N=C1S/C(=C\c2ccco2)C(=O)N1c1nccs1	44.1	83.2	.	.	65.7	.	65.5	CXCR6 confirm=76.6
COc1ccc([C@H]2CC(=O)C[C@@H](CCn3cc(C(C)C)nn3)O2)cc1	/	/	.	.	.	/	/
CCOC(=O)COc1ccc(Br)cc1/C=C1\SC(N)=NC1=O	.	.	.	.	.	.	/
Cc1ccc(NC(=S)NNc2ccc(C(=O)O)cc2[N+](=O)[O-])cc1C	42.0	.	.	.	40.9	.	.	CXCR6 confirm=42.2
COc1ccc2c(c1)C(=O)[C@@H](O)[C@H](c1ccc(OC)c(Br)c1)O2	40.0	59.1	.	.	.	.	79.7
CCCCCCSc1cc(-c2nc3ccc(C)cn3c2NCCCC)ccc1OC	.	.	.	.	.	.	/
CCS(=O)(=O)Nc1cccc(-c2nc3cccnc3s2)c1	.	.	.	.	.	.	/
COc1ccc(CN2C(=O)C(CC(=O)NCCc3ccccn3)CC(C(=O)N3CCCCCC3)=C2C)cc1 (centres undefined)	/	/	.	.	.	/	/
CCCCN(CCCC)C(=S)N/N=C/c1c(C)[nH]n(-c2ccccc2)c1=O	75.3	112.5	48.9	.	98.5	.	126.4
Cc1ccc(S(=O)(=O)N2CCC(=O)CC2c2ccccc2)cc1 (centres undefined)	/	.	.	.	.	/	/
FC(F)(F)c1cnc(NNC(=S)Nc2ccc(Cl)cc2)c(Cl)c1	64.4	94.4	.	.	72.2	.	116.7	CXCR6 confirm=84.5
COCCNC(=O)C1(C)CCCN(CCS(=O)(=O)c2ccc(C)cc2)C1 (centres undefined)	/	/	.	.	.	/	/
CCCc1c(C(=O)N/N=C(\CC)c2ccccc2)nnn1-c1nonc1N	/	/	.	.	.	/	/
Nc1nnc(SCC(=O)Nc2ccc(Cl)c(C(=O)O)c2)s1	45.5	.	.	.	.	.	.
O=[N+]([O-])c1c(Nc2cccc(O)c2)cc(Cl)c2nonc12	94.4	104.0	92.8	.	111.2	.	111.3
O=C(CCC(=O)OCC(=O)c1cccc([N+](=O)[O-])c1)Nc1ccccc1Cl	68	62	.	.	.	.	112
CC(=O)N1N=C(c2cccs2)CC1c1cccc([N+](=O)[O-])c1 (centres undefined)	53.2	61.6	.	.	50.0	.	52.1	CXCR6 confirm=54.2
SMILES	APJ antagonist	CCR6 antag	EBI2 block	HTR2A ag	CXCR6 block	APJ ag	APJ antag confirm	others
CCOc1ccc(OCc2ccc(C(=O)N3CCCCC3)o2)cc1	.	.	.	.	.	.	/
CCc1nc2ccc(C(=O)NCCCN3CCCC3=O)cn2c1N(CC)Cc1cccc(Br)c1	/	/	.	.	.	/	/
CCN(CC)c1ccc2nc3ccc(N)cc3[n+](-c3ccccc3)c2c1	45.0	58.6	.	.	.	.	95.7
COC(=O)C[C@@H]1C=C[C@H](NC(=O)c2ccccc2)[C@@H](CO)O1	/	/	.	.	/	/	/
CCOc1ccc(CCN2C(=O)C(=O)N([C@@H](Cc3ccccc3)CN3CCC[C@H]3CN3C(=O)C(=O)NC[C@@H]3Cc3ccccc3)C[C@@H]2CC(C)C)cc1	/	/	.	.	.	/	/
CC1(C)Cc2nc3sc4c(=O)n(Cc5ccccc5)cnc4c3cc2CS1	59.0	.	.	.	.	.	.
O=S(=O)(Nc1ccncc1)c1ccc(Cl)cc1	.	.	.	.	.	.	/
CCOC(=O)c1ccc2ncc(C(=O)OCC)c(Nc3ccc(N4CCOCC4)cc3)c2c1	.	.	.	.	.	.	/
ON1C2CCCCC2N(O)C1c1ccccc1C(F)(F)F (centres undefined)	48.2	56.3	.	.	.	.	.
CN(CCCS(=O)(=O)[O-])c1ccc(/C=C/c2ccc3ccccc3[n+]2C)cc1	.	.	.	.	.	.	/
C[C@@H]1CN([C@@H](C)CO)C(=O)c2cc(Br)cnc2O[C@H]1CN(C)Cc1cccc(C(=O)O)c1	/	/	.	.	.	/	/
O=C(COC(=O)c1cnccn1)c1cccc([N+](=O)[O-])c1	42	53	.	.	.	.	79
CCOC(=O)C1=C(C)NC(=O)NC1c1c(C)nn(-c2ccccc2)c1Cl (centres undefined)	44.4	.	.	.	.	.	.
CCOc1ccc(NC(=O)OCCN2CCN(CCc3ccccc3)C(C)C2)cc1 (centres undefined)	/	.	.	.	.	/	/
Cc1ccc(OCC(=O)OCC(=O)c2cccc([N+](=O)[O-])c2)cc1C	57	51	.	.	.	.	55
CS(=O)(=O)c1ncc(Cl)c(C(=O)Nc2ccc(OC(F)F)cc2)n1	44.1	57.0	.	.	46.9	.	72.2	CXCR6 confirm=60.2
C=CCn1c(SCC(=O)NCC2CCCO2)nc2scc(-c3ccc(OC)cc3)c2c1=O (centres undefined)	.	.	.	.	.	.	/
Cc1[nH]c2c(Cl)cccc2c(=O)c1CN1CCCCCC1	.	.	.	.	.	.	/
O=C1C(=Cc2ccccc2O)SC(=S)N1CCCN1CCOCC1	/	/	.	.	.	/	/
O=C(Nc1cccc(S(=O)(=O)N2CCCC2)c1)c1ccco1	.	.	.	.	.	.	/
COC(=O)/C=C1\C(=O)N(c2nc3ccc(OC)cc3s2)C(=S)N1c1ccc(F)cc1	.	/	/	/	/	.	/
COc1ccc(NC(=O)COC(=O)CCc2nc3ccccc3c(=O)[nH]2)c(OC)c1	40.5	.	.	.	.	.	.

High-throughput results: PubChem, several laboratories
